According to ChEMBL document CHEMBL3244336, “Antitumor agents. 1. 1,4-Bis[(aminoalkyl)amino]-9,10-anthracenediones” (J Med Chem, 1979):
The source made the active and inactive calls.

Experiments:
B16 [1] = assay: Antitumor activity against mouse B16 cells allografted in BDF1 mouse assessed as increase of median life span at 50 mg/kg, ip on day 1 to 9 measured up to 80 days relative to control; format: functional; settings: route intraperitoneal
Outline: (§1)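 BDF1 mice implanted ip with a homogenate from 0.05 g of B16 tumor. Test agent given ip on days 1-9. Deaths recorded for 80 days. Result is % increase in median life span over untreated controls. "Cures" are survivors/total at 80 days.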

P388 [2] = assay: Antitumor activity against mouse P388 cells allografted in mouse assessed as disease cure at 200 mg/kg, ip on day 1, 5 and 9 measured up to 60 days; format: functional, organism-based; design: dose 200 mg/kg
Outline: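 BDF1 or CDF1 mice inoculated ip with ascitic P388 leukemia cells, dosed ip on days 1, 5 and 9. Deaths recorded for 60 days; "cures" taken as number of survivors/total at 60 days.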

P388 [3] = assay: Antitumor activity against mouse P388 cells allografted in mouse assessed as increase of median life span at 200 mg/kg, ip on day 1, 5 and 9 measured up to 60 days relative to control; format: functional; settings: route intraperitoneal
Outline: (§2)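 BDF1 or CDF1 mice inoculated ip with ascitic P388 leukemia cells. Dosing ip on days 1, 5 and 9. Deaths recorded for 60 days; % increase in median life span over controls. "Cures" are survivors/total at 60 days.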

B16 [4] = assay: Antitumor activity against mouse B16 cells allografted in BDF1 mouse assessed as disease cure at 50 mg/kg, ip on day 1 to 9 measured up to 80 days; format: functional, organism-based; design: dose 50 mg/kg
Outline: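 BDF1 mice implanted ip with homogenate from 0.05 g of B16 tumor, then dosed ip on days 1-9. Deaths recorded for 80 days; "cures" scored as survivors/total at 80 days.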

[5] = Toxicity in […] assessed as maximum tolerated dose administered as single dose; format: organism-based, P388; settings: mouse, in vivo, ip
P388 [6] = assay: Antitumor activity against mouse P388 cells allografted in ip dosed mouse assessed as minimum effective dose administered as single dose; format: functional; settings: read-out: MED
Outline: (§3)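 Drug given ip to P388 tumor-bearing mice, either once as a single dose or once each 4 days for three injections. Minimum effective dose defined as the dose giving 40% increase in life span over control, read from regression lines of log dose-response data.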

[7] = Therapeutic index, ratio of MTD for mouse P388 cells allografted ip dosed mouse to MED for mouse P388 cells allografted in ip dosed mouse administered as single dose; format: organism-based; settings: in vivo, read-out: TI
Outline: (§4)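 Therapeutic index is MTD/MED for ip dosing, either single or once every 4 days ×3. MTD is the 10% lethal dose in normal mice over 21 days. MED is the dose giving a 40% life-span increase in P388-bearing mice. Both come from log dose-response regression lines.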

P388 [8] = assay: Antitumor activity against mouse P388 cells allografted in mouse assessed as disease cure at 100 mg/kg, ip on day 1, 5 and 9 measured up to 60 days; format: functional, organism-based; design: dose 100 mg/kg
Outline: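 BDF or CDF1 mice injected ip with ascitic leukemia cells, then dosed ip on days 1, 5 and 9. Deaths recorded for 60 days. Read-outs: percent increase in median life span over controls, and "cures" as survivors/total at 60 days.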

P388 [9] = assay: Antitumor activity against mouse P388 cells allografted in mouse assessed as increase of median life span at 100 mg/kg, ip on day 1, 5 and 9 measured up to 60 days relative to control; format: functional; settings: route intraperitoneal
[10] = Toxicity in […] assessed as maximum tolerated dose administered as once each 4 days for 3 total injection; format: organism-based, P388; settings: mouse, in vivo, ip
P388 [11] = assay: Antitumor activity against mouse P388 cells allografted in ip dosed mouse assessed as minimum effective dose administered as once each 4 days for 3 total injection; format: functional; settings: 96 h, read-out: MED; outline: as §3
P388 [12] = assay: Antitumor activity against mouse P388 cells allografted in ip dosed mouse assessed as dose providing 40% increase in life span administered as once each 4 days for 3 total injection; format: functional
Outline: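 P388 tumor-bearing mice dosed ip, either once as a single dose or once every 4 days for three injections. It was read from regression lines of log dose-response data.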

[13] = Therapeutic index, ratio of MTD for mouse P388 cells allografted ip dosed mouse to MED for mouse P388 cells allografted in ip dosed mouse administered as once each 4 days for 3 total injection; format: organism-based; settings: in vivo, read-out: TI; outline: as §4
P388 [14] = assay: Antitumor activity against mouse P388 cells allografted in mouse assessed as increase of median life span at 50 mg/kg, ip on day 1, 5 and 9 measured up to 60 days relative to control; format: functional; settings: route intraperitoneal; outline: as §2
B16 [15] = assay: Antitumor activity against mouse B16 cells allografted in BDF1 mouse assessed as increase of median life span at 12.5 mg/kg, ip on day 1 to 9 measured up to 80 days relative to control; format: functional; settings: route intraperitoneal
P388 [16] = assay: Antitumor activity against mouse P388 cells allografted in mouse assessed as increase of median life span at 25 mg/kg, ip on day 1, 5 and 9 measured up to 60 days relative to control; format: functional; settings: route intraperitoneal; outline: as §2
B16 [17] = assay: Antitumor activity against mouse B16 cells allografted in BDF1 mouse assessed as increase of median life span at 6.2 mg/kg, ip on day 1 to 9 measured up to 80 days relative to control; format: functional; settings: route intraperitoneal; outline: as §1

Structure (SMILES)	ILS at 50 mg/kg (B16 [1]) [%]	Activity (P388 [2])	ILS at 200 mg/kg (P388 [3]) [%]	Activity (B16 [4])	further results
O=C1c2c(O)ccc(O)c2C(=O)c2c(NCCCN3CCOCC3)ccc(NCCCN3CCOCC3)c21	0	inactive	40	inactive	–
COc1cccc2c1C(=O)c1c(O)c3c(c(O)c1C2=O)C[C@@](O)(C(C)=O)C[C@@H]3O[C@H]1C[C@H](N)[C@H](O)[C@H](C)O1 [DAUNORUBICIN]	–	–	–	–	MTD [5]: 5.2 mg/kg; minimal effective dose (P388 [6]): 0.52 mg/kg; selectivity ratio [7]: 10
CN(C)CCCNc1ccc(NCCCN(C)C)c2c1C(=O)c1ccccc1C2=O	0	–	0	–	–
O=C1c2c(O)ccc(O)c2C(=O)c2c(NCCO)ccc(NCCO)c21	–	–	–	–	Activity (P388 [8]): inactive; ILS at 100 mg/kg (P388 [9]): 0%
CC(C)N(CCNc1ccc(NCCN(C(C)C)C(C)C)c2c1C(=O)c1c(O)ccc(O)c1C2=O)C(C)C	0	inactive	0	inactive	–
O=P1(N(CCCl)CCCl)NCCCO1 (stereo not given) [CYCLOPHOSPHAMIDE ANHYDROUS]	–	–	–	–	MTD at 96 h [10]: 100 mg/kg; minimal effective dose (P388 [11]): 12 mg/kg; MTD [5]: 350 mg/kg; Activity (P388 [12]): 142 mg/kg; selectivity ratio at 96 h [13]: 8; minimal effective dose (P388 [6]): 26.3 mg/kg; selectivity ratio [7]: 13
CCCCN(CCCC)CCNc1ccc(NCCN(CCCC)CCCC)c2c1C(=O)c1c(O)ccc(O)c1C2=O	0	inactive	0	inactive	–
O=C1c2c(O)ccc(O)c2C(=O)c2c(NCCNCCNCCO)ccc(NCCNCCNCCO)c21	35	–	–	inactive	ILS at 100 mg/kg (P388 [9]): 73%
O=C1c2c(O)ccc(O)c2C(=O)c2c(NCCN3CCNCC3)ccc(NCCN3CCNCC3)c21	103	–	–	inactive	Activity (P388 [8]): inactive; ILS at 100 mg/kg (P388 [9]): 133%
Nc1ccc(N)c2c1C(=O)c1ccccc1C2=O	–	–	–	–	Activity (P388 [8]): inactive; ILS at 100 mg/kg (P388 [9]): 0%
O=C1c2c(O)ccc(O)c2C(=O)c2c(NCCN3CCOCC3)ccc(NCCN3CCOCC3)c21	–	inactive	0	–	–
CN(C)CCCCCNc1ccc(NCCCCCN(C)C)c2c1C(=O)c1ccccc1C2=O	–	inactive	0	–	–
Cc1ccc2c(c1)C(=O)c1c(NCCN(C)C)ccc(NCCN(C)C)c1C2=O	–	inactive	0	–	–
CCN(CC)CCNc1ccc(NCCN(CC)CC)c2c1C(=O)c1ccccc1C2=O	–	inactive	40	–	–
CN(C)CCCCNc1ccc(NCCCCN(C)C)c2c1C(=O)c1c(O)ccc(O)c1C2=O	0	inactive	0	inactive	–
CN(C)CCNc1ccc(NCCN(C)C)c2c1C(=O)c1cc(Cl)c(Cl)cc1C2=O	–	inactive	0	–	–

Structure (SMILES)	ILS at 50 mg/kg (B16 [1]) [%]	Activity (P388 [2])	ILS at 200 mg/kg (P388 [3]) [%]	Activity (B16 [4])	further results
O=c1[nH]cc(F)c(=O)[nH]1 [FLUOROURACIL]	–	–	–	–	MTD at 96 h [10]: 48 mg/kg; minimal effective dose (P388 [11]): 11.4 mg/kg; MTD [5]: 280 mg/kg; Activity (P388 [12]): 70 mg/kg; selectivity ratio at 96 h [13]: 4; minimal effective dose (P388 [6]): 88 mg/kg; selectivity ratio [7]: 3
CN(Cc1cnc2nc(N)nc(N)c2n1)c1ccc(C(=O)N[C@@H](CCC(=O)O)C(=O)O)cc1 [METHOTREXATE]	–	–	–	–	MTD at 96 h [10]: 17.5 mg/kg; minimal effective dose (P388 [11]): 1.5 mg/kg; MTD [5]: 108 mg/kg; Activity (P388 [12]): 102 mg/kg; selectivity ratio at 96 h [13]: 11; minimal effective dose (P388 [6]): 27.9 mg/kg; selectivity ratio [7]: 4
CN(C)CCNc1ccc(NCCN(C)C)c2c1C(=O)c1c(O)ccc(O)c1C2=O	–	–	–	–	ILS at 50 mg/kg (P388 [14]): 122%; ILS at 12.5 mg/kg (B16 [15]): 70%
CCNc1ccc(NCC)c2c1C(=O)c1ccccc1C2=O	–	–	–	–	ILS at 100 mg/kg (P388 [9]): 0%
CC(=O)NCCNc1ccc(NCCNC(C)=O)c2c1C(=O)c1c(O)ccc(O)c1C2=O	0	–	0	inactive	–
CCN(CC)CCCC(C)Nc1ccc(NC(C)CCCN(CC)CC)c2c1C(=O)c1c(O)ccc(O)c1C2=O (stereo not given)	0	–	–	inactive	Activity (P388 [8]): inactive; ILS at 100 mg/kg (P388 [9]): 30%
CN(CCNc1ccc(NCCN(C)c2ccccc2)c2c1C(=O)c1c(O)ccc(O)c1C2=O)c1ccccc1	0	inactive	0	inactive	–
CN(C)CCCCCNc1ccc(NCCCCCN(C)C)c2c1C(=O)c1c(O)ccc(O)c1C2=O	0	inactive	0	inactive	–
CNCCNc1ccc(NCCNC)c2c1C(=O)c1ccccc1C2=O	–	–	–	–	ILS at 25 mg/kg (P388 [16]): 144%; ILS at 6.2 mg/kg (B16 [17]): 114%
O=C1c2ccccc2C(=O)c2c(NCCO)ccc(NCCO)c21	–	–	–	–	ILS at 100 mg/kg (P388 [9]): 0%
O=C1c2ccccc2C(=O)c2c(NCCN3CCCCC3)ccc(NCCN3CCCCC3)c21	–	inactive	27	–	–
CCN1CCCC1CNc1ccc(NCC2CCCN2CC)c2c1C(=O)c1c(O)ccc(O)c1C2=O (stereo not given)	30	inactive	45	inactive	–
CNCCNCCNc1ccc(NCCNCCNC)c2c1C(=O)c1c(O)ccc(O)c1C2=O	122	–	–	inactive	ILS at 100 mg/kg (P388 [9]): 120%
CCN(CC)CCNc1ccc(NCCN(CC)CC)c2c1C(=O)c1c(O)ccc(O)c1C2=O	38	–	88	–	–
CCCNCCNc1ccc(NCCNCCC)c2c1C(=O)c1c(O)ccc(O)c1C2=O	0	–	–	inactive	ILS at 50 mg/kg (P388 [14]): 36%
CN(C)CCNc1ccc(NCCN(C)C)c2c1C(=O)c1ccccc1C2=O	39	–	–	–	ILS at 100 mg/kg (P388 [9]): 68%
